Series [1] can be described thus: Plasma protein binding in mouse at 2000 ng/ml for 4 hrs by LC-MS/MS analysis. The format is ADME, cell-free. Conditions: read-out: PPB (converted).
Series [2] addresses Protein disulfide-isomerase (Homo sapiens) (UniProt P07237). The experiment in a line: Binding affinity to PDI catalytic domain a (unknown origin) after 1 hrs by intrinsic tryptophan fluorescence assay. The gist of the method:
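PDIa intrinsic Trp fluorescence recorded with varying securinine concentrations; emission spectra taken and intensity at 330 nm normalized; Kd derived from concentration-dependent quenching.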

Series [3] has as its system PC-12. Description: Neuroprotective activity against rat PC12 cells expressing mutant HTT-Q103 assessed as increase in cell viability compound preincubated for 0,1,2,or 3 days in PC12 growth medium followed by cells addition measured after 48 hrs by alamar blue assay. The format is functional, cell-based. In a few lines: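 Compound held at 37 °C for 0, 1, 2 or 3 days in PC12 growth medium, then aliquots added to induced PC12 mHTT-Q103 cells. After 48 h treatment, Alamar blue added and viability quantified by fluorescence plate reader.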
In general terms: Resazurin is reduced to fluorescent resorufin, in cell work by metabolically active cells.

For series [4], the target named is Protein disulfide-isomerase (Homo sapiens) (UniProt P07237). The experiment in a line: Irreversible binding affinity to PDI catalytic domain a (unknown origin) at 4.5 mM measured after 100 fold dilution for 2 hrs by intrinsic tryptophan fluorescence assay. In a few lines: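 Jump-dilution reversibility test: PDIa (1 mM) incubated with ligand at 4.5 mM, complex diluted 100-fold (to 45 μM ligand, 10 μM PDIa) and dialysed, then Trp emission spectra recorded. Phenylarsine oxide, a covalent vicinal-thiol modifier, processed identically as control.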

The test system of series [5] is PC-12. Description: Neuroprotective activity against rat PC12 cells expressing mutant HTT-Q103 assessed as cell viability by alamar blue assay. In kind it is functional, cell-based. The gist of the method: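 PC12 cells stably carrying inducible mutant HTT plasmid (mHTT-Q103); expression induced, causing death within 48 h. Serial-dilution dose–response; after 48 h Alamar blue added and fluorescence read. Data as mean percent of DMSO-treated uninduced cells ± SD; EC50 from curve.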

The nature of series [6]: Intrinsic clearance in mouse liver microsome at 0.5 microM incubated upto 45 mins by LC-MS/MS analysis. The following applies: microsomes, 0.75 h. In kind it is ADME. In a few lines: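 Mouse liver microsome incubation; intrinsic clearance expressed as mL/min/g, with 7-ethoxycoumarin as reference compound.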
The nature of series [7]: Half life in mouse plasma at 1 uM for 120 mins by LC-MS/MS analysis. The format is ADME, cell-free.

The values below come from ChEMBL document CHEMBL3734722, “Structural Elucidation of a Small Molecule Inhibitor of Protein Disulfide Isomerase” (ACS Med Chem Lett, 2015).

Active and inactive are the calls of the source.

Protein disulfide-isomerase (Homo sapiens), sequence (P07237 18-508 limits assumed): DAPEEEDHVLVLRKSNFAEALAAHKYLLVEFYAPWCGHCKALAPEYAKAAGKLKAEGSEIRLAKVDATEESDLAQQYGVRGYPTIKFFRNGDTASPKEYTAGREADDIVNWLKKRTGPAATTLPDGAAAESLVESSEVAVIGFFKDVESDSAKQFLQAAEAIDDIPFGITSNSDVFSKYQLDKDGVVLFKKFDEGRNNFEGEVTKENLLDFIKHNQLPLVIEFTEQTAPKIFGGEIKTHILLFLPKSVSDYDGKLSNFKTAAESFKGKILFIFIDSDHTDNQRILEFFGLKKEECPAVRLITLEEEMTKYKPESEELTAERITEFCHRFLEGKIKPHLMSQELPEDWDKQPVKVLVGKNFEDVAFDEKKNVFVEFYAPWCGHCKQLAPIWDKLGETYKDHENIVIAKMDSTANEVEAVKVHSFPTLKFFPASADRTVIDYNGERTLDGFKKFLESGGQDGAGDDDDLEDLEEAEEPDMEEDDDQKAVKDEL

On to `CC(=O)CC(c1ccccc1)c1c(O)c2ccccc2oc1=O` (stereo not given) [WARFARIN], for which the fraction unbound at 4 h, 2000 ng/ml in series [1] is 0.06.
On to `O=C1C=C2C=C[C@H]3C[C@@]2(O1)[C@H]1CCCCN31`, for which, in series [2], the Activity result is “Dose-dependent effect”. Moreover, the outcome in series [3] and in series [4] was Active. In addition, the EC50 – broadly, the concentration at which the effect is half-maximal – in series [5] was determined as 3.3 µM. In series [6], the CLint stood at 8.3 mL/min/g. Also, in series [7], the half-life – broadly, the time needed for the level to fall by half in the phase considered – at 1 µM is 1.6 h. Also, the fraction unbound at 4 h, 2000 ng/ml in series [1] is 0.51.
Regarding `CC(C)C1OCCN1CC1COC2(CCCCC2)O1` (stereo not given), in series [5], the result was inactive.
Regarding `CCOc1ccc2ccc(=O)oc2c1` [ETHOXYCOUMARIN], the CLint in series [6] is 24.58 mL/min/g.
